Tests used:
Homo sapiens = species: Homo sapiens; assay: Selectivity factor, ratio of IC50 for human CYP11B2 to IC50 for human CYP11B1
Outline: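 V79MZh hamster fibroblasts expressing human CYP11B1 or CYP11B2 were incubated with [1,2-3H]-11-deoxycorticosterone (100 nM) plus inhibitor at a range of concentrations. […] The selectivity factor is IC50(CYP11B2)/IC50(CYP11B1).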

[1] = target: T1, Cytochrome P450 11B1, mitochondrial (Homo sapiens, UniProt P15538); assay: Inhibition of human CYP11B1 expressed in hamster V79MZh cells using [1,2-3H]-11-deoxycorticosterone as substrate; type: cell-based
T1 sequence (P15538 whole entry): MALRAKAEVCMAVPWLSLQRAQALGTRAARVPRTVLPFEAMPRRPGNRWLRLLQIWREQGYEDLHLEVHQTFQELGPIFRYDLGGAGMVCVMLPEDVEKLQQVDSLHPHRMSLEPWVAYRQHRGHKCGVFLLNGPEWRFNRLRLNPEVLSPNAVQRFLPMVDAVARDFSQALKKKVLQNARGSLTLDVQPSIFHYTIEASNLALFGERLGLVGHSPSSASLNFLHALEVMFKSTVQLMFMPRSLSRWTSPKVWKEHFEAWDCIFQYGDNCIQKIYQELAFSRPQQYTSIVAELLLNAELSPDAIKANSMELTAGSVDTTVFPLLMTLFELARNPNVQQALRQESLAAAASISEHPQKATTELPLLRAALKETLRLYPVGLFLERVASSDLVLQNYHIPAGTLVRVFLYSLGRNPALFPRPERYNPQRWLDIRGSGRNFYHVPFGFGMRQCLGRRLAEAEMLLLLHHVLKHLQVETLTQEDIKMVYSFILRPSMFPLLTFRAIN
Outline: (§1)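 V79MZh hamster fibroblasts expressing human CYP11B1 or CYP11B2 were incubated with [1,2-3H]-11-deoxycorticosterone (100 nM) plus inhibitor at a range of concentrations. The selectivity factor is IC50(CYP11B2)/IC50(CYP11B1).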

[2] = target: T2, Cytochrome P450 11B2, mitochondrial (Homo sapiens, UniProt P19099); assay: Inhibition of human CYP11B2 expressed in hamster V79MZh cells using [1,2-3H]-11-deoxycorticosterone as substrate; type: cell-based; outline: as §1
T2 sequence (P19099 whole entry): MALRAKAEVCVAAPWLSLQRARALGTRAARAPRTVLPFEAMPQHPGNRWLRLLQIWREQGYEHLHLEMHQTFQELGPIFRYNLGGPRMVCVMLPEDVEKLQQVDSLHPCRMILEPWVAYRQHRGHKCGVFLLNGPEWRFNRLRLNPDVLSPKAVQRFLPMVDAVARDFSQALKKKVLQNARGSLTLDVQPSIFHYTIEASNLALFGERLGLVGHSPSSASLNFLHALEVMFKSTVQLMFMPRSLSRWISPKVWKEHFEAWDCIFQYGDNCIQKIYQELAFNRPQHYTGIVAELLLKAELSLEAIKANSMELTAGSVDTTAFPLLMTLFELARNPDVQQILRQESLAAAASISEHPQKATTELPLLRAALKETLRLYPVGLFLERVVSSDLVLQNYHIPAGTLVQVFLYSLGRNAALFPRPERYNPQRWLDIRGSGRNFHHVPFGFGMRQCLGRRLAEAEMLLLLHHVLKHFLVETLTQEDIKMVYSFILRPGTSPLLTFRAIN

CYP19 (aromatase) = target: T3, CYP19 (aromatase) (Homo sapiens, UniProt P11511); assay: Inhibition of microsomal CYP19 in human placenta using [1beta-3H]-androstenedione as substrate at 2 uM by 3H2O method relative to control; conditions: placental microsomes, probe [1beta-3H]-androstenedione
T3 sequence (P11511 whole entry): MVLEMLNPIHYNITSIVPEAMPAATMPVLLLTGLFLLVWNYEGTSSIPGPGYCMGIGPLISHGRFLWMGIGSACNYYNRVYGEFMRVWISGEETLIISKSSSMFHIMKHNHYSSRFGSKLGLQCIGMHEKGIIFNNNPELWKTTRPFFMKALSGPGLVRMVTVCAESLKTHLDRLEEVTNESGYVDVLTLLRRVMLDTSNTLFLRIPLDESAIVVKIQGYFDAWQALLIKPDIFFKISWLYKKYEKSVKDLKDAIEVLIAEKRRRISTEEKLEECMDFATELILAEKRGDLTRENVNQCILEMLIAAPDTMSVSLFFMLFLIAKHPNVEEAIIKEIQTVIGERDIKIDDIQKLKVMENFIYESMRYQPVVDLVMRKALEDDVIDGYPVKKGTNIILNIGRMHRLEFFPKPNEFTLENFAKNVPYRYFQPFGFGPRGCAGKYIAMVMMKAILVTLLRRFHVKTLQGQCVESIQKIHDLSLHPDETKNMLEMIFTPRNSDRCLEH
Outline: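 Human placental microsomes as the CYP19 source, with [1β-3H]androstenedione at 500 nM. Activity read by 3H2O release. Compound at 2 μM. Percent inhibition is the mean of at least three experiments (deviations <25%); values ≤5% are not significant.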

CYP17 = target: T4, CYP17 (Homo sapiens, UniProt P05093); assay: Inhibition of human CYP17 expressed in Escherichia coli co-expressing rat NADPH-P450 reductase using progesterone as substrate at 2 uM relative to control; conditions: probe progesterone
T4 sequence (P05093 whole entry): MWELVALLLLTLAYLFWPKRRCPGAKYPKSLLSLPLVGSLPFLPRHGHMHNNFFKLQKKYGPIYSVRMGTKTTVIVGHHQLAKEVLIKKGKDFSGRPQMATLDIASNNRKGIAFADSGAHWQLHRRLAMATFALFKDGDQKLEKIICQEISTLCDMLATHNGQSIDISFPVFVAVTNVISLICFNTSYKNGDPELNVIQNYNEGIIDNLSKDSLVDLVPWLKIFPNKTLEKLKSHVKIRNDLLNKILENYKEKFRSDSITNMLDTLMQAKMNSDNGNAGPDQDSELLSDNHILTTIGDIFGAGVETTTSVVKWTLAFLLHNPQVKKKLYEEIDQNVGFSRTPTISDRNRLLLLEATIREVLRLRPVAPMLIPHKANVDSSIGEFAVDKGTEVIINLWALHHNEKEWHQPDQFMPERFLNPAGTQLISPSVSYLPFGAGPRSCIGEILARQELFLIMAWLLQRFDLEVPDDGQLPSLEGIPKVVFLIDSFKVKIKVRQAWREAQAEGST
Outline: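 Human CYP17 expressed in E. coli, co-expressing rat NADPH-P450 reductase. Progesterone substrate at 25 μM with NADPH cofactor. Test compound at 2 μM. Percent inhibition is the mean of at least three experiments (deviations <25%); values ≤5% are treated as not significant.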

[3] = Cytotoxicity against HEK293 cells after 24 hrs; type: cell-based; conditions: human, read-out: LC50
Outline: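 HEK 293 cells seeded at 2 × 10⁵ cells per well; compounds added 24 h after seeding at 1% final DMSO. Living cell mass determined after 24 h incubation; LC₅₀ calculated. Doxorubicin positive control, rifampicin negative control. Mean of more than three repeats.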

Structure (SMILES)	Ratio IC50 (Homo sapiens)	IC50 [1] [µM]	IC50 [2] [µM]	inhibition at 2 µM (CYP19 (aromatase)) [%]	inhibition at 2 µM (CYP17) [%]	CC50 at 24 h [3] [µM]
c1ccc2c(-c3ccc(Cn4ccnc4)cn3)cccc2c1	9.7	0.068	0.656	–	–	–
c1ccc2c(-c3ccc(C(C4CC4)n4ccnc4)cn3)cccc2c1 (configuration not stated)	1.5	0.151	0.22	–	–	–
c1ccc(-c2ccc(Cc3cccnc3)cn2)cc1	10.1	0.032	0.322	0	4	–
Fc1cncc(Cc2ccc(-c3ccccc3)nc2)c1	3.4	0.125	0.419	–	–	–
c1ccc(-c2ncc(Cn3ccnc3)c3ccccc23)cc1	3.5	0.087	0.302	–	–	–
c1ccc(-c2ccc(Cc3cncnc3)cn2)cc1	12.9	0.24	3.11	–	–	–
c1ccc(-c2ncc(Cn3ccnc3)cn2)cc1	> 5	1.12	> 5	–	–	–
c1ccc(-c2ccc(C(C3CC3)n3ccnc3)cn2)cc1 (configuration not stated)	1.2	0.021	0.025	–	–	–
COc1cncc(Cc2ccc(-c3ccccc3)nc2)c1	5.1	0.005	0.025	–	–	–
CC(c1ccc(-c2cccc3ccccc23)nc1)n1ccnc1 (configuration not stated)	4.6	0.06	0.273	–	–	–
COc1cccc2c1C(=O)c1c(O)c3c(c(O)c1C2=O)C[C@@](O)(C(=O)CO)C[C@@H]3O[C@H]1C[C@H](N)[C@H](O)[C@H](C)O1 [DOXORUBICIN]	–	–	–	–	–	4.3
c1ccc(-c2ccc(Nc3cccnc3)cn2)cc1	–	> 5	> 5	–	–	–
c1ccc(-c2ccc(Cn3ccnc3)cn2)cc1	13.3	0.107	1.42	–	–	–
c1ccc(-c2ccc(Oc3cccnc3)cn2)cc1	1.9	1.02	1.88	–	–	–
c1ccc(-c2ccc(C(c3ccco3)n3ccnc3)cn2)cc1 (configuration not stated)	1.1	0.069	0.074	–	–	–
CC(c1ccc(-c2ccsc2)nc1)n1ccnc1 (configuration not stated)	9.1	0.021	0.151	–	–	–

Structure (SMILES)	Ratio IC50 (Homo sapiens)	IC50 [1] [µM]	IC50 [2] [µM]	inhibition at 2 µM (CYP19 (aromatase)) [%]	inhibition at 2 µM (CYP17) [%]	CC50 at 24 h [3] [µM]
NC(=O)c1cncc(Cc2ccc(-c3ccccc3)nc2)c1	6.9	0.427	2.92	–	–	–
c1ccc(-c2cnc(Cn3ccnc3)cn2)cc1	1.7	0.61	1.02	–	–	–
CCC(c1ccc(-c2ccccc2)nc1)n1ccnc1 (configuration not stated)	3.4	0.028	0.092	–	–	–
CC(c1ccc(-c2ccccc2)nc1)n1ccnc1 (configuration not stated)	6.1	0.033	0.2	1	13	–
CO[C@H]1/C=C/O[C@@]2(C)Oc3c(C)c(O)c4c(O)c(c(/C=N/N5CCN(C)CC5)c(O)c4c3C2=O)NC(=O)/C(C)=C\C=C\[C@H](C)[C@H](O)[C@@H](C)[C@@H](O)[C@@H](C)[C@H](OC(C)=O)[C@@H]1C [RIFAMPIN]	–	–	–	–	–	> 100
CC(C)(C(=O)c1cccnc1)c1cccnc1 [METYRAPONE]	–	–	–	–	3	–
c1ccc(-c2ccc(C(c3ccccc3)n3ccnc3)cn2)cc1 (configuration not stated)	0.9	0.124	0.11	–	–	–
c1ccc(-c2ccc(Cc3ccncc3)cn2)cc1	6.4	0.098	0.621	–	–	–
c1cn(C(c2ccc(-c3ccsc3)nc2)C2CC2)cn1 (configuration not stated)	2.8	0.011	0.031	–	–	–
c1ccc(-c2ccc(Cn3ccnc3)nn2)cc1	2.7	1.71	4.54	–	–	–
c1ccc(-c2ccc(Cc3cncc4ccccc34)cn2)cc1	4.2	0.006	0.023	–	–	–
Oc1cncc(Cc2ccc(-c3ccccc3)nc2)c1	16.4	0.051	0.836	–	–	–
c1cn(Cc2ccc(-c3ccsc3)nc2)cn1	5.6	0.181	1.02	–	–	–
Cc1ccncc1Cc1ccc(-c2ccccc2)nc1	2.4	0.008	0.019	–	–	–
CC(C)C(c1ccc(-c2ccccc2)nc1)n1ccnc1 (configuration not stated)	2.4	–	0.028	–	–	–
c1ccc(-c2cncc(Cc3ccc(-c4ccccc4)nc3)c2)cc1	0.4	0.0013	0.0005	–	–	–
